Only some compounds are listed: those with a hit (about 2.6% of all), similar ones and a draw of the others.
SENP8 block-1: human SENP8 protease inhibitors, primary screen, biochemical, fluorescence, Nedd8 protein substrate, uHTS. Sentrin-specific protease 8 (Homo sapiens), Q96LD8. recombinant SENP8. inhibition, % at 20 µM. hit rate 0.64% among 360,000. AID 602440, 2012; in the data active means inhibition mostly above about 40%, no sharp cut-off; inactive means mostly below about 27%
Target sequence (Q96LD8 whole entry, looked up): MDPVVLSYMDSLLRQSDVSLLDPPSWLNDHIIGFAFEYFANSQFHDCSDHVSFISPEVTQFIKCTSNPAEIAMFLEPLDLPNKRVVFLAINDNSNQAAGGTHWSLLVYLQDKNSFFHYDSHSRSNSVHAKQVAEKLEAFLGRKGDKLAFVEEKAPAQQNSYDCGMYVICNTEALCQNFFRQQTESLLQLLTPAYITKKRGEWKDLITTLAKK
SENP6 inh: SENP6 protease inhibitors, primary screen, biochemical, luminescence, uHTS. Sentrin-specific protease 6 (Homo sapiens), Q9GZR1. Recombinant SENP6 catalytic domain, aminoluciferin luminescence. inhibition, % at 10 µM. hit rate 1.8% among 330,000. AID 2599, 2010;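 active means inhibition above about 50% at the single tested dose, limit read from the data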
SENP7 inh: SENP7 protease inhibitors, primary screen, biochemical, luminescence, uHTS; inhibition, % at 5 µM; recombinant SENP7, Z-RLRGG-aminoluciferin luminescence, 40 min; Sentrin-specific protease 7 (Homo sapiens), Q9BQF6; hit rate 1.5% among 330,000;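 active means inhibition above about 50% at the single test dose, limit read from the data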
SENP1 FRET inh: human SENP1 catalytic domain inhibitors, primary screen, biochemical, FRET, uHTS; hit rate 0.21% among 360,000; recombinant SENP1 catalytic domain, CyPet-SUMO1-YPet FRET cleavage; Sentrin-specific protease 1 (Homo sapiens), Q9P0U3; inhibition, % at 10 µM; AID 624204, 2012;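 active means inhibition at least 30% at 10 µM, raw YFP signal under a set limit, fluorescence ratio 0.5 to 1.5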
Target sequence (Q9P0U3 419-644 limits assumed): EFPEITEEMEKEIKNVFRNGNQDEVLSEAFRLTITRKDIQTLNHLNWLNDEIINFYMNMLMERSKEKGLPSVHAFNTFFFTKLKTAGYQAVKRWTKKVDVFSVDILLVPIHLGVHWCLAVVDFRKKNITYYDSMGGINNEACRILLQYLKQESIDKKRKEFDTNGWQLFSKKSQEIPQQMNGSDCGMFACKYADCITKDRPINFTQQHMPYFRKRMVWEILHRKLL
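System: Recombinant human SENP1 catalytic domain, His6-tagged | Incubation: Enzyme reaction for 50 min at room temperature, dark | Medium: Tris pH 8 with BME, BSA, NP40 and catalase | Also added: 25 nM SUMO1 FRET substrate | Compound: 10 µM single point, 0.5% DMSO | Measured by: FRET fluorescence in CFP and YFP emission channels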
SENP8 block-2: SENP8 protease inhibitors, primary screen, biochemical, luminescence. purified SENP8, Z-RLRGG-aminoluciferin cleavage. Sentrin-specific protease 8 (Homo sapiens), Q96LD8. AID 2540, 2010. inhibition, % at 10 µM. hit rate 1.2% among 330,000; in the data active means inhibition above about 50%
Platelet DG rel: inhibitors of platelet dense granule secretion, primary screen, cell-based, MLPCN, human platelets | hit rate 0.22% among 300,000 | human platelet-rich plasma, SFLLRN dense granule ATP release, luminescence | AID 1663, 2009 | inhibition, %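 (compounds screened at 7.5 µM in platelet-rich plasma)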;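 active means mean replicate score, as percent of positive control, at or above 50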
SENP1 conf: human SENP1 catalytic domain inhibitors, confirmation, biochemical, FRET endpoint, single concentration; shares compounds with SENP1 FRET inh; recombinant SENP1, CyPet-SUMO1-YPet FRET cleavage; inhibition, % at 10 µM; hit rate 34% among 520; in the data active means inhibition mostly above about 35%, no sharp cut-off; inactive means mostly below about 32%
SENP1 kinetic: human SENP1 catalytic domain inhibitors, confirmation, biochemical, kinetic FRET, single concentration | inhibition, % at 10 µM | hit rate 26% among 520 | shares compounds with SENP1 FRET inh | AID 651690, 2012 | recombinant SENP1, CyPet-SUMO1-YPet FRET kinetic cleavage; in the data active means inhibition mostly above about 32%, no sharp cut-off; inactive means mostly below about 29%
Numbers stand for hits; - = inactive; . = no result shown.

SMILES	SENP8 block-1	SENP6 inh	SENP7 inh	SENP1 FRET inh	SENP8 block-2	Platelet DG rel	SENP1 conf	SENP1 kinetic
Cc1cc2ccccn2c1C(=O)c1ccncc1	-	-	-	-	-	-	.	.
CCOC(=O)c1cnc2c(C(=O)OCC)cnn2c1N	-	-	-	-	-	-	.	.
O=c1[nH]c2cc([N+](=O)[O-])ccc2c2cc(Br)ccc12	-	.	.	33	.	.	-	-
N#C/C(=C/C1=C(N2CCOCC2)C(=C/c2cccc([N+](=O)[O-])c2)/CC1)C(=O)Nc1ccccc1F	-	.	.	73	.	.	-	-
COc1ccc(C(=O)Nn2c(CC(C)C)nc3cc(Cl)ccc3c2=O)c(OC)c1	-	-	-	-	-	-	.	.
Cc1ccnc(NC(=O)c2ccc(S(=O)(=O)N3CCCC3)cc2)c1	-	-	-	-	-	-	.	.
Cc1ccc2nc(SCC(=O)Nc3ccccc3N3CCOCC3)c(C#N)cc2c1	-	-	-	33	-	-	-	-
CSc1c(C#N)c(N)nc2sc(C(=O)c3ccccc3)c(N)c12	-	-	-	65	-	-	57	40
O=C(CN1CCN(c2ccccn2)CC1)Nc1cccc(Br)c1	-	-	-	-	-	-	.	.
COc1cc(/C=N/n2c(SC)nnc(C(C)(C)C)c2=O)ccc1O	-	-	-	52	-	-	-	-
Cc1cc(C)n2c(Nc3c(C)cccc3C)c(-c3ccccn3)nc2n1	-	.	.	63	.	.	-	-
CCCN(CC(=O)Nc1ccccc1C)C(=O)CCN1C(=O)c2cccc([N+](=O)[O-])c2C1=O	-	-	-	38	-	-	-	-
COc1cccc(-c2nc3nc(C)cc(C)n3c2Nc2c(C)cccc2C)c1	-	.	.	64	.	.	36	-
CC(Sc1nc2ccccc2s1)C(=O)NC1CCCc2ccccc21 (stereo not given)	-	-	-	-	-	-	.	.
N#C/C(=C\c1cc2ccccc2nc1N1CCCCC1)C(N)=O	-	.	.	43	.	.	36	-
Cc1cc(NC2=CC(=O)C(=O)c3ccccc32)no1	-	.	.	-	.	.	.	.
COc1ccc(Nc2ncnc3c2oc2ccccc23)cc1	-	-	-	-	-	-	.	.
CC(=O)Oc1ccc(/C=C2/SC(=S)N(Cc3ccccc3)C2=O)cc1	-	-	-	74	-	-	-	-
COc1ccc(NC2=Nc3cccc4cccc2c34)cc1	-	-	-	77	-	-	57	-
CCOCCCNS(=O)(=O)c1ccc(NC(=O)CN2C(=O)c3ccccc3C2=O)cc1	-	-	-	29	-	-	-	-
CCSC1=N/C(=C\C=C2/Oc3ccccc3N2CC)C(=O)S1	-	-	-	43	-	-	-	-
Cc1ccccc1NC(C)C(=O)N/N=C/c1ccccc1OCc1cccc(Br)c1 (stereo not given)	-	-	-	-	-	-	.	.
NC(=O)C1CCN(C(=O)CCn2c(=O)oc3ccccc32)CC1	-	-	-	33	-	.	-	-
CCOC(=O)Cn1c(=O)c(-c2cc(Br)ccc2N)nc2ccccc21	-	-	-	86	-	-	-	-
Cc1cc(C(=O)c2ccccc2)cc(C)c1O	-	.	.	-	.	.	.	.
SMILES	SENP8 block-1	SENP6 inh	SENP7 inh	SENP1 FRET inh	SENP8 block-2	Platelet DG rel	SENP1 conf	SENP1 kinetic
Cc1ccccc1-n1cc(C(=O)c2cc(Cl)ccc2O)cc(C#N)c1=O	-	-	-	43	-	-	-	-
COc1ccc(CSC(=S)NNc2ccccc2)cc1	-	.	.	-	.	.	.	.
CN(CC(=O)Nc1ccc(F)cc1)C(=O)COC(=O)CSc1ccc(F)cc1	-	-	-	-	-	-	.	.
CCCCN(CC)C(=O)c1cc2cc3ccc(OC)cc3nc2o1	-	-	-	-	-	-	.	.
COc1ccc(Cl)cc1C(=O)NNC(=O)CNC(=O)c1ccco1	-	-	-	-	-	.	.	.
CCOC(=O)C1=C(C)N=c2sc(=Cc3cc(Cl)c(OCC(=O)O)c(Cl)c3)c(=O)n2C1c1cccc(OC)c1 (stereo not given)	-	.	.	52	.	.	51	35
Cc1cccc(C(=O)NN2C(=O)C3C(c4ccccc4)C=CC(c4ccccc4)C3C2=O)c1 (stereo not given)	-	-	-	64	-	-	-	-
Cc1ccnc2nc(C(=O)OCC(=O)N3CC(C)CC(C)C3)nn12 (stereo not given)	-	-	-	-	-	.	.	.
Nc1nonc1-n1nnc(C(=O)N/N=C/c2ccco2)c1CSc1ccc(Cl)cc1	-	.	.	-	.	.	.	.
CCOc1ccccc1N=Nc1c(C)[nH]n(C(N)=S)c1=O	-	-	-	48	-	-	-	-
CN(C)c1nc(-c2ccc([N+](=O)[O-])cc2)cs1	-	-	-	46	-	-	-	-
CC(=O)N(C(C)=O)n1c(/C=C/c2ccc([N+](=O)[O-])cc2)nc2ccccc2c1=O	-	-	-	-	-	-	.	.
Cc1c(N2C(=O)/C(=C/c3ccc(N(C)C)cc3)N(C)C2=S)c(=O)n(-c2ccccc2)n1C	44	.	.	67	.	.	55	38
COC(=O)c1cc(C(=O)c2ccc(C(C)(C)C)cc2)c[nH]1	-	-	-	-	-	-	.	.
O=C(O)c1ccccc1C(=O)Nc1ccccc1NC(=O)c1ccccc1C(=O)O	-	-	-	88	-	-	-	-
Cc1ccc(Cn2ccc(NC(=O)c3cc(CC(C)C)on3)n2)cc1	-	-	-	-	-	-	.	.
COc1ccc(-c2cc(C(=O)NNC3=NCCC3)c3c(C)nn(-c4ccccc4)c3n2)cc1	-	-	-	-	-	-	.	.
Cc1[nH]n(-c2ccccc2)c(=O)c1N=Nc1ccccc1C(=O)O	-	-	-	-	-	-	.	.
CCCCn1c(O)c(/C=C2\C=NN=C2c2ccccc2)sc1=S	-	-	-	-	-	-	.	.
O=C(Nc1cc(F)cc(F)c1)c1ccc(NCCc2ccccc2)c([N+](=O)[O-])c1	-	-	-	38	-	-	36	36
CC1CCCCN1C(=O)Cn1nnc(-c2cccnc2)n1 (stereo not given)	-	-	-	30	-	-	-	-
